# Screening data as filed in PubChem BioAssay.
# bCat KO growth – beta-catenin-lacking colon tumor cell growth suppression | HCT116 beta-catenin knockout viability, CellTiter-Glo, 60 h; stronger effect = lower value | viability, % at 10 µM | hit rate 1.5% among 140,000;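 active means viability at or under a set limit, the compound median less 4 SD, cut at about 6% in these data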;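 further: 0% = Hyamine 1622 control at 20 µM and 100% = untreated cell control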
# PTEN del growth – growth suppressors of cells with PTEN tumor suppressor deletion. HCT116 PTEN-null viability, CellTiter-Glo, 60 h; stronger effect = lower value. viability, % at 10 µM. hit rate 1.2% among 140,000;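 active means viability at or below a set limit, 4 SD under the median of all tested compounds, cut at about 3.7% in these data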;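 further: PTEN knockout HCT116 line with beta catenin targeted HCT116 as companion control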
# HUVEC inhibit – human endothelial cell proliferation inhibition; hit rate 1.1% among 86,000; viability, % at 10 µM (by protocol); HUVEC proliferation, CellTiter-Glo luminescence, 72 h; stronger effect = lower value;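 active means viability at or below 30%; inactive means viability above 30%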;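 further: 100% = median luminescence of DMSO-only cell control wells on each plate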
# H69AR growth 86K – blocks growth of human H69AR lung tumor cells; viability, % at 10 µM; H69AR lung tumor viability, ATP luminescence, 72 h; stronger effect = lower value; hit rate 6% among 85,000;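 active means viability at or below 40%; inactive means viability above 40%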;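 further: multidrug resistant small cell line overexpressing MRP-1 efflux transporter; 100% = mean luminescence of untreated control wells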
# Lung fibro prol – blocks proliferation of human lung fibroblasts; LL 47 human lung fibroblast viability, ATP luminescence; stronger effect = lower value; viability, % at 10 µM; hit rate 1.1% among 85,000;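 active means viability at or below 50% in the single dose screen; inactive means viability above 50%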;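 further: compound exposure lasted 72 h before the ATP readout; 100% = median luminescence of untreated cell-only wells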
#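 Material: human lung fibroblast line LL 47, low passage; Evaluation: viability percentage against median untreated-cell control; Buffer or medium: 15% FBS in IMEM; Incubation: 72 h compound exposure at 37 °C after overnight plating; Dosing: 0.1% DMSO in all compound wells; Measured by: CellTiter-Glo luminescence.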
# Active calls of the source: *; nt = no result shown. The sample as a whole holds a higher share of hits than the screen did.
SMILES,bCat KO growth,PTEN del growth,HUVEC inhibit,H69AR growth 86K,Lung fibro prol
Cc1cccc(NC(=O)c2cc(NC(=O)c3ccco3)ccc2N2CCCCC2)c1,91,95,26*,93,84
C=C(C(=O)c1ccccc1)C(C)CC(=O)c1ccccc1 (stereo not drawn),2.1*,1.5*,nt,nt,nt
COCCOc1cc(Nc2nnc(C(F)(F)F)s2)c(Cl)cc1Cl,69,85,66,13*,100
COc1cccc(-n2nnc3c(=O)n(CC(=O)N4CCC(Cc5ccccc5)CC4)cnc32)c1,66,68,75,30*,94
Cc1cc(=O)oc2cc(OCC(=O)N3c4ccccc4CC3C)ccc12 (stereo not drawn),19,19,57,24*,62
O=C(Nc1ccc(Cl)c(Cl)c1)Nc1nnc(CSc2ccccc2)s1,2.2*,2.6*,nt,nt,nt
CN(C)c1ccc(C(=O)c2ccc(O)cc2O)cc1,98,90,95,51,109
O=C(Nc1ccc(O)c(-c2nc3ccccc3s2)c1)c1cccs1,91,100,nt,nt,nt
Cc1nn(-c2ccccc2)c2c1C(c1ccc(O)c(O)c1)N1C(=N2)C(Nc2ccccc2)=Nc2ccccc21 (stereo not drawn),1.1*,1.2*,13*,21*,39*
CCC(=O)Nc1ccc(/C(C)=N/NC(=O)c2c(Br)c(C)nn2C)cc1,67,66,nt,nt,nt
CC(Oc1ccc(Cl)cc1)C(=O)NNC(=S)NC(=O)c1ccco1 (stereo not drawn),23,16,nt,nt,nt
CCOc1ccccc1NC(=O)Cn1nnc(-c2ccc(OCC)c(OCC)c2)n1,2.0*,2.8*,55,3.5*,73
c1ccc(-n2ncc3c(N4CCN(c5ccccn5)CC4)nc(N4CCOCC4)nc32)cc1,nt,nt,54,28*,95
O=C(/C=C/c1ccccc1)NNC(=O)c1cccnc1,92,89,nt,nt,nt
COc1ccc(C(=O)Nc2nnc(-c3ccco3)s2)cc1,1.6*,1.8*,55,8.2*,97
CCOC(=O)N/N=C\C=C\c1ccc2c(c1)OCO2,104,107,nt,nt,nt
Cc1cccc(C)c1OCC(=O)Nc1oc(-c2ccccc2)c(-c2ccccc2)c1C#N,nt,nt,68,27*,96
CCN1CCN(c2ccc(NC(=O)c3ccc4c(c3)[nH]c(=O)n4Cc3ccc(F)cc3)cc2)CC1,3.4*,1.8*,nt,nt,nt
COc1ccccc1Cn1c(/C=C/c2ccccc2)nc2ccccc21,61,59,nt,nt,nt
O=c1c2ccccc2nc(COc2ccccc2)n1/N=C/c1cn[nH]c1-c1ccccc1,64,19,nt,nt,nt
CC1CCCN(CCOCCOc2ccc(Cl)cc2Br)C1 (stereo not drawn),5.3*,8,nt,nt,nt
CS(=O)(=O)N1CCC(C(=O)N2CCC(Cc3ccccc3)CC2)CC1,95,89,103,79,111
COc1ccccc1CC(=O)Nc1ccc(-c2noc(COc3cccc(C)c3C)n2)cc1,75,82,80,38*,105
CC(=O)Nc1ccc(NC(=O)C(Cc2ccccc2)NC(=O)C2CCC(C)CC2)cc1 (stereo not drawn),85,82,nt,nt,nt
CCOc1cc(OCC)nc(S(C)(=O)=O)n1,88,96,nt,nt,nt
SMILES,bCat KO growth,PTEN del growth,HUVEC inhibit,H69AR growth 86K,Lung fibro prol
Cc1cc(C)c(C(=O)COc2cccnc2[N+](=O)[O-])cc1C,79,73,85,1.1*,79
COc1cc(/C=N/Nc2snc(SC)c2C#N)cc(OC)c1OC,14,15,60,24*,71
Cc1ccsc1C1NC(=O)c2c(sc3c2CCCC3)N1 (stereo not drawn),80,86,nt,nt,nt
C[C@@H]1NC(=O)c2cc([N+](=O)[O-])cc(I)c2OCC[C@@H](C(N)=O)NC(=O)[C@H](CCC(=O)O)NC1=O,91,101,nt,nt,nt
CC(=O)Nc1ccc(OCC(O)Cn2nc(C)c(Br)c2C)cc1 (stereo not drawn),96,95,100,88,100
CC(NC(=O)c1cc(-c2ccc(Br)cc2)on1)c1ccccc1 (stereo not drawn),54,59,76,22*,74
Cc1cccc(S(=O)(=O)NC(Cc2c[nH]c3ccccc23)C(=O)O)c1 (stereo not drawn),87,93,nt,nt,nt
Cn1c(O)c(C=Nc2ccc(Cc3ccncc3)cc2)c(=O)n(C)c1=O,nt,nt,103,92,102
Cc1sc2nc(SCC(=O)NCc3ccco3)n(-c3ccccc3)c(=O)c2c1C,92,89,80,55,88
O=[N+]([O-])c1cccc(/C=C/c2nc3ccc([N+](=O)[O-])cc3[nH]2)c1,9,3.7*,nt,nt,nt
COc1cc(OC)cc(-c2n[nH]c(=S)n2-c2cc(OC)ccc2OC)c1,88,93,101,24*,96
Cc1ccc(NC(=O)CCC(=O)N/N=C/C=C/c2ccccc2)cc1,96,91,nt,nt,nt
COc1ccc(NC(=O)c2cc(-c3ccc(C)o3)nc3ccccc23)cc1OC,50,45,70,35*,88
CCN(C(=O)c1cnc(N2CCN(c3ncccn3)CC2)c2ccccc12)c1cccc(Cl)c1,4.0*,5,51,20*,76
CC(=O)c1ccc(NC(=O)Nc2cccc(Cl)c2)cc1,61,50,68,5.0*,99
Cc1nonc1NC(=O)CSc1nc(C2CCCCC2)nc2ccccc12,45,50,94,15*,68
CC(=O)NCCNC(=O)CCNC(=O)c1ccc(Cl)cc1,101,93,nt,nt,nt
CCC(=O)Oc1ccc2ccccc2c1CNC(=O)c1ccccc1,75,71,nt,nt,nt
Nc1cc(C(F)(F)F)cc2c1SCC(=O)N2,83,84,nt,nt,nt
CCOC(=O)N1CCN(C(=O)c2ccc3c(c2)sc2nc(-c4ccc(OC)cc4)cn23)CC1,95,85,nt,nt,nt
COC(=O)c1ccccc1NC(=O)Cn1c(-c2nonc2N)nc2ccccc21,16,18,22*,8.2*,47*
COc1ccc2cc3cc(C(=O)Nc4ccc5c(c4)OCCO5)oc3nc2c1,86,81,26*,40*,91
O=c1c2ccccc2nc(/C=C/c2ccc([N+](=O)[O-])o2)n1CCCO,1.5*,1.3*,nt,nt,nt
CC(C)(C)C1CCc2c(sc(NC(=O)c3cc(C4CC4)on3)c2C#N)C1 (stereo not drawn),96,98,79,72,90
CCCn1c(Nc2nc3ccccc3n2C)nc2ccccc21,2.2*,2.0*,3.0*,3.1*,102
CC(C)(C)NC(=O)CSc1nc2ccc(NC(=O)CSc3nnc(N)s3)cc2s1,71,74,nt,nt,nt
CC(CC(=O)Nc1nc2ccccc2[nH]1)c1ccccc1 (stereo not drawn),71,70,88,12*,91
Cc1ccc(-c2nc(N)sc2-c2ccccc2)cc1C,91,104,nt,nt,nt
O=C(Nc1ccc(Cl)c(-c2nc3ccccc3[nH]2)c1)c1ccc2c(c1)OCO2,77,63,nt,nt,nt
